OX1R antag-1 – OX1R (HCRTR1) antagonists, primary screen, fluorescence, CHO/OX1R cells, Fluo-8 calcium, orexin A; Orexin/Hypocretin receptor type 1 (Homo sapiens), O43613; Fluo-8 calcium fluorescence; inhibition, % at 5 µM; 0.43% of 330,000 active; AID 434989, 2010;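 active = inhibition above its plate's threshold, mean inhibition of all tested compounds on the plate plus 3 SD, cut at about 37% in these data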;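 also: 0% = orexin A challenge wells and 100% = SB-334867-A antagonist wells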
Target sequence (O43613 whole entry, looked up): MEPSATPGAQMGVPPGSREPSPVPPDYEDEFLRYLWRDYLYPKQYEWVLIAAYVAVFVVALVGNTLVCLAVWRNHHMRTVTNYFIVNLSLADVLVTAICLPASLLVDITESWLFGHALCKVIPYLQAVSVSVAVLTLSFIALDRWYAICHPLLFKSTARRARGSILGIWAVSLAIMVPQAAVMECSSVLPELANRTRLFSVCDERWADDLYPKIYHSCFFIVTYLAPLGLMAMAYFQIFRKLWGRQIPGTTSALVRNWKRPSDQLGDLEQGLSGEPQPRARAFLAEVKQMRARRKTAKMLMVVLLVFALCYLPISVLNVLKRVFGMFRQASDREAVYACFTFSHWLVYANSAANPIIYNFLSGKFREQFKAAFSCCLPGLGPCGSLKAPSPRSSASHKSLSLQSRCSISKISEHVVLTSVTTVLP
CHO-K1 Ca ag – counter-screen for M1 agonists: effect in parental CHO-K1 cells; Fluo-8 calcium fluorescence; scaled to maximal ATP response, vehicle zero; activation, % at 3 µM; 0.48% of 360,000 active; AID 602248, 2012; in the data active = activation above about 15%;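 also: untransfected CHO-K1 host cells lacking M1 receptor as counterscreen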
CHO-K1 Ca PAM – nonselective calcium activators in parental CHO-K1 cells, primary screen, counter-screen for M1 PAM project, cell-based, Fluo-8 calcium fluorescence, full deck, 1536-well; ATP EC20; 0% at ATP EC20, 100% at ATP max; activation, % at 3 µM; 0.02% of 360,000 active; AID 602247, 2012;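 active = activation above the run cutoff, the mean activation of all test compounds plus 3 SD, cut at about 40% in these data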;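 also: peak over basal fluorescence ratio in a 140 s read after ATP addition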
CHO parental Ca – ATP-evoked calcium signal inhibitors, parental CHO, primary screen, counter-screen for OX1R antagonist project, cell-based, fluorescence, Fluo-8 calcium dye | parental CHO-K1, ATP-induced calcium, Fluo-8 fluorescence | inhibition, % at 5.6 µM | 0.63% of 330,000 active | AID 463079, 2010;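 active = inhibition above that plate's mean sample inhibition plus 3 SD, cut at about 26% in these data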;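 also: 0% = ATP-challenged DMSO wells and 100% = DMSO wells without ATP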
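Material – parental CHO cells · Reagent – ATP stimulus · Compound – single nominal dose of 5.6 µM per compound · Detection – Fluo-8 fluorescence · Read-out basis – percent inhibition of calcium signal · Controls – ATP-challenged DMSO wells low, unchallenged DMSO wells high · Repeats – no replicates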
CHO-K1 Ca antag – counter-screen for M1 antagonists: effect in parental CHO-K1 cells. 0.6% of 360,000 active. inhibition, % at 3 µM. ATP-induced calcium, Fluo-8 fluorescence;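 active = inhibition above a per-plate cutoff, the plate's mean sample inhibition plus 3 SD, cut at about 24% in these data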;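 also: 0% = DMSO plus EC80 ATP and 100% = DMSO alone without ATP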
OX1R antag-2 – antagonists of human orexin 1 receptor (OX1R). Orexin/Hypocretin receptor type 1 (Homo sapiens), O43613. OX1R-expressing cells, FRET antagonist read-out. inhibition, % at 6.6 µM. 1.8% of 330,000 active; in the data active = inhibition mostly above about 38%, no sharp cut-off; inactive = mostly below about 40%;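 also: 0% = agonist challenge alone and 100% = reference antagonist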
The depositor's hits bear a star. Rows were chosen to be rich in hits. Some 2.9% of all compounds tested hit in one or more screens of this group.

Cn1cc(CN2CCC(n3nccc3NC(=O)Cc3ccccc3)CC2)cn1 was read as OX1R antag-1 -15, CHO-K1 Ca ag 0, CHO-K1 Ca PAM 11, CHO parental Ca 1, CHO-K1 Ca antag 3 and OX1R antag-2 16.
CCN(c1ccccc1)S(=O)(=O)c1ccc(NC(=O)c2nc(S(C)(=O)=O)ncc2Cl)cc1 was read as OX1R antag-1 62*, CHO-K1 Ca ag 6, CHO-K1 Ca PAM -9, CHO parental Ca 46*, CHO-K1 Ca antag 18 and OX1R antag-2 20.
`CCCCN1C[C@H](c2ccccc2)[C@@H](CC(=O)NC)C1=O` gave CHO-K1 Ca ag 0, CHO-K1 Ca PAM -9 and CHO-K1 Ca antag 34*.
`COc1ccc(CCNC(=O)CSc2ccc(-c3cccs3)nn2)cc1` gave OX1R antag-1 0, CHO-K1 Ca ag 0, CHO-K1 Ca PAM 21, CHO parental Ca -12, CHO-K1 Ca antag -10 and OX1R antag-2 41*.
CCc1ccc(OC)c(S(=O)(=O)Nc2ccc(Cc3ccncc3)cc2)c1 was read as OX1R antag-1 -3, CHO-K1 Ca ag 15*, CHO-K1 Ca PAM 18, CHO parental Ca 48*, CHO-K1 Ca antag 12 and OX1R antag-2 42.
Screening COc1ccc(C(=O)N/C(=C\c2ccc3c(c2)OCO3)C(=O)N2CCOCC2)cc1 returned OX1R antag-1 0, CHO-K1 Ca ag 2, CHO-K1 Ca PAM 3, CHO parental Ca 6, CHO-K1 Ca antag -14 and OX1R antag-2 20.
O=C(O)c1ccc(N(c2ccccc2)c2ccccc2)cc1 was read as OX1R antag-1 -3, CHO-K1 Ca ag 1, CHO-K1 Ca PAM 23, CHO parental Ca -13, CHO-K1 Ca antag -7 and OX1R antag-2 38.
For CCOC(=O)N1CCN(Cc2c(O)ccc3ccccc23)CC1 the results were OX1R antag-1 -6, CHO-K1 Ca ag 16*, CHO-K1 Ca PAM -7, CHO parental Ca -13, CHO-K1 Ca antag -3 and OX1R antag-2 5.
For CC(=O)c1ccc(Sc2nnc(C)s2)c([N+](=O)[O-])c1 the results were OX1R antag-1 -4, CHO-K1 Ca ag 0, CHO-K1 Ca PAM 8, CHO parental Ca -3, CHO-K1 Ca antag -4 and OX1R antag-2 63*.
COc1ccc(NS(=O)(=O)N2CCOCC2)cc1 was read as OX1R antag-1 -2, CHO-K1 Ca ag 1, CHO-K1 Ca PAM 10, CHO parental Ca 8, CHO-K1 Ca antag -9 and OX1R antag-2 10.
Screening Cc1ccc(C(=O)N2CCC3(CC2)Oc2ccc(F)cc2C(=O)C32CC(c3cccnc3)=NO2)s1 (stereo not drawn) returned OX1R antag-1 -12, CHO-K1 Ca ag 0, CHO-K1 Ca PAM -2, CHO parental Ca -18, CHO-K1 Ca antag -8 and OX1R antag-2 18.
Screening COc1cccc(CN(C)C(=O)c2cccc(S(=O)(=O)N3CCN(c4ccccc4)CC3)c2)c1OC returned CHO-K1 Ca ag 12, CHO-K1 Ca PAM -3 and CHO-K1 Ca antag -9.
For O=C(c1cnc(N2CCN(c3ncccn3)CC2)c2ccccc12)N1CCN(c2ccccn2)CC1 the results were OX1R antag-1 1, CHO-K1 Ca ag 6, CHO-K1 Ca PAM -5, CHO parental Ca -5, CHO-K1 Ca antag 11 and OX1R antag-2 9.
`COC(=O)c1ccc(/C=C/C(=O)OCC(=O)Nc2sccc2C(N)=O)cc1` gave OX1R antag-1 33, CHO-K1 Ca ag 16*, CHO-K1 Ca PAM -17, CHO parental Ca 22, CHO-K1 Ca antag 10 and OX1R antag-2 56*.
Cc1ccsc1C(=O)OCC(=O)NCCCc1ccccc1 was read as OX1R antag-1 -15, CHO-K1 Ca ag 0, CHO-K1 Ca PAM 7, CHO parental Ca -26, CHO-K1 Ca antag -6 and OX1R antag-2 4.
For CCOc1ccc(C(=O)N/N=C/c2cccc3cccnc23)cc1 the results were OX1R antag-1 -16, CHO-K1 Ca ag 2, CHO-K1 Ca PAM 17, CHO parental Ca -32, CHO-K1 Ca antag -16 and OX1R antag-2 74*.
CS(=O)(=O)c1ncc(Cl)c(C(=O)Nc2ccc(OC(F)F)cc2)n1 was read as OX1R antag-1 14, CHO-K1 Ca ag 0, CHO-K1 Ca PAM 10, CHO parental Ca 14, CHO-K1 Ca antag -4 and OX1R antag-2 53*.
For Cc1nn(-c2cc(C(F)(F)F)ccc2Cl)c2nc(C(Cl)(Cl)Cl)[nH]c(=O)c12 the results were OX1R antag-1 -12, CHO-K1 Ca ag 0, CHO-K1 Ca PAM 11, CHO parental Ca -7, CHO-K1 Ca antag 2 and OX1R antag-2 40*.
`O=C(CC[C@H]1O[C@@H](n2cnc3c(NC(=O)c4ccccc4)ncnc32)[C@H](O)[C@@H]1O)NCC1CCN(Cc2ccccc2)CC1` gave CHO-K1 Ca ag 1, CHO-K1 Ca PAM 0 and CHO-K1 Ca antag 24*.
Screening COC1=C(Nc2ccc(C)cc2)C(=O)c2ccccc2C1=O returned OX1R antag-1 -13, CHO-K1 Ca ag 0, CHO-K1 Ca PAM 13, CHO parental Ca -1, CHO-K1 Ca antag 0 and OX1R antag-2 22.
For Cc1ccc(OCC(=O)NNC(=O)c2cc3ccccc3o2)cc1 the results were OX1R antag-1 11, CHO-K1 Ca ag 0, CHO-K1 Ca PAM -3, CHO parental Ca -8, CHO-K1 Ca antag -1 and OX1R antag-2 13.
Screening CC1(C(=O)O)CCCN(C(=O)c2cccnc2Oc2ccccc2)C1 (stereo not drawn) returned CHO-K1 Ca ag 1, CHO-K1 Ca PAM 29 and CHO-K1 Ca antag -17.
Screening Nc1ccc(Sc2cnn(-c3ccccc3)c(=O)c2Cl)cc1 returned OX1R antag-1 1, CHO-K1 Ca ag 0, CHO-K1 Ca PAM -4, CHO parental Ca -3, CHO-K1 Ca antag 10 and OX1R antag-2 23.
For Nc1nc(-c2ccc3c(c2)OCCO3)cs1 the results were OX1R antag-1 -18, CHO-K1 Ca ag -1, CHO-K1 Ca PAM 17, CHO parental Ca -16, CHO-K1 Ca antag -9 and OX1R antag-2 27.
For Cc1csc(=O)n1CC(=O)OCC(=O)NNC(=O)c1ccc([N+](=O)[O-])cc1 the results were OX1R antag-1 -1, CHO-K1 Ca ag 0, CHO-K1 Ca PAM -13, CHO parental Ca 0, CHO-K1 Ca antag 5 and OX1R antag-2 76*.
COc1cccc(/C=N/Nc2nc3ccccc3n3cnnc23)c1O was read as OX1R antag-1 -6, CHO-K1 Ca ag 1, CHO-K1 Ca PAM 14, CHO parental Ca -2, CHO-K1 Ca antag -9 and OX1R antag-2 67*.
Screening COc1cccc(/C=C2\SC(=S)N(CCCC(=O)Nc3ccc(C(=O)O)cc3)C2=O)c1 returned OX1R antag-1 -16, CHO-K1 Ca ag 1, CHO-K1 Ca PAM 21, CHO parental Ca -15, CHO-K1 Ca antag -11 and OX1R antag-2 0.
